The source made the active and inactive calls. No cut-off for these calls is given here.

The source of these data is ChEMBL document CHEMBL4041535, “Rational design, synthesis and in vitro evaluation of novel exo-methylene butyrolactone salicyloylamide as NF-κB inhibitor” (Bioorg Med Chem Lett, 2017).

Data set [1] has as its target Transcription factor p65 (Homo sapiens) (UniProt Q04206). Description: Inhibition of NFkappaB p65 in human ES2 cells assessed as reduction in MMP2 secretion at 3 to 10 ug/ml after 24 hrs by ELISA. In kind it is cell-based. In short, it runs like this:
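ES-2 cells incubated with compound 24 h; secreted MMP-2 in medium by ELISA. Mean ± SD of 3 determinations.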

The target of data set [2] is Transcription factor p65 (Mus musculus) (UniProt Q04207). As to the kind of experiment: Inhibition of LPS-induced NFkappaB p65-mediated iNOS mRNA expression in mouse RAW264.7 cells at 0.1 to 1 ug/ml preincubated for 30 mins followed by LPS addition measured after 24 hrs by qPCR method. The format is cell-based. In short, it runs like this:
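RAW264.7 cells incubated with compound plus LPS 24 h; iNOS mRNA detected by semi-quantitative PCR.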

The target is the same in data set [3]. Description: Inhibition of LPS-induced NFkappaB p65 activation in mouse RAW264.7 cells at 0.3 to 1 ug/ml preincubated for 30 mins followed by LPS addition measured after 2 hrs by kappaB DNA binding based colorimetric method. In kind it is cell-based. In short, it runs like this:
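RAW264.7 cells given compound 30 min before LPS, stimulated 2 h. Nuclear extract prepared. p65 binding measured on κB DNA-coated dish with labeled p65 antibody (TransAM kit). Mean ± SD of 3 independent experiments.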

For data set [4] the target is unchanged. As to the kind of experiment: Inhibition of LPS-induced NFkappaB p65-mediated iNOS induction in mouse RAW264.7 cells assessed as reduction in NO production at 1 ug/ml using 12 hrs PBS incubated compound preincubated for 30 mins with cells followed by LPS addition measured after 24 hrs by Griess assay. The format is cell-based. In a few lines:
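Compound pre-incubated in PBS at 100 µg/ml, then added to RAW264.7 cells to give 1 µg/ml. LPS 10 ng/ml added 30 min later, 24 h. NO by Griess assay. Mean ± SD of 3 determinations.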
For orientation: The Griess reaction detects nitrite, a stable product of nitric oxide.

The target is the same in data set [5]. As to the kind of experiment: Inhibition of LPS-induced NFkappaB p65-mediated IL-6 secretion in mouse RAW264.7 cells at 0.1 to 1 ug/ml preincubated for 30 mins followed by LPS addition measured after 24 hrs by ELISA. The format is cell-based. In a few lines:
(§1)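 RAW264.7 cells given compound 30 min before LPS, then incubated 24 h. IL-6, IL-1β, TNF-α in medium quantified by ELISA. Mean ± SD of 3 determinations.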
(In general: In an ELISA, binding on a coated surface is turned into a signal by an enzyme label.)

The target of data set [6] is Transcription factor p65 (Homo sapiens) (UniProt Q04206). Description: Inhibition of NFkappaB p65 in human ES2 cells assessed as reduction in MMP2 mRNA expression at 0.1 to 1 ug/ml after 24 hrs by qPCR method. In kind it is cell-based. In a few lines: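 ES-2 cells incubated with compound 24 h; MMP-2 mRNA detected by semi-quantitative PCR.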
Chain of Transcription factor p65 (Homo sapiens) (Q04206 whole entry): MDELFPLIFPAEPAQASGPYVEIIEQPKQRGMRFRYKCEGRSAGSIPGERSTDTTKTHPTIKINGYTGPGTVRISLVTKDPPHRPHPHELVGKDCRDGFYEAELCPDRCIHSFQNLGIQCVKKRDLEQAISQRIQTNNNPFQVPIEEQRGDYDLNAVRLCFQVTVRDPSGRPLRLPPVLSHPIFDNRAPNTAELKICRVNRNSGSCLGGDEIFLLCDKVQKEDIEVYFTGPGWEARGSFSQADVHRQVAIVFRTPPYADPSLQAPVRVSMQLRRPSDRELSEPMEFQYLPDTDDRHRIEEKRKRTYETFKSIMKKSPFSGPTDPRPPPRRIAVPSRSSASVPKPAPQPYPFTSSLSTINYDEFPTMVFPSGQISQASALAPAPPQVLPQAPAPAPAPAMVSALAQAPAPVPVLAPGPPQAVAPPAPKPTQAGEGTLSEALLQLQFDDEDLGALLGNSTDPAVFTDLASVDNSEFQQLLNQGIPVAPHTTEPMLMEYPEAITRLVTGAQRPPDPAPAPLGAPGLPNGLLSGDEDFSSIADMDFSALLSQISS
(Real-time PCR tracks product formation cycle by cycle.)

Data set [7] deals with ES2. Description: Antimigratory activity against human ES2 cells at 1 to 10 ug/ml after 24 hrs by radius 96-well migration assay. The format is functional, cell-based. In short, it runs like this:
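ES-2 cells treated 24 h; migration read by Radius 96-well cell migration assay. Mean ± SD of 3 determinations.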

In a further data set the test system is RAW264.7. As to the kind of experiment: Cytotoxicity against mouse RAW264.7 cells assessed as reduction in cell viability up to 1 ug/ml after 24 hrs by MTT assay. In kind it is cell-based. Conditions: raw264.7, 24 h. In a few lines:
(§2)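 Cells treated with compound 24 h; viability by MTT. Mean ± SD of 3 determinations.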

A short description of data set [8]: Chemical stability in PBS at 100 ug/ml up to 12 hrs at 37 degC by HPLC analysis. In kind it is physicochemical. The conditions noted are these: buffer. In a few lines: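 Compound dissolved in PBS at 100 µg/ml, held at 37 °C for 0, 30 min, 1, 2, 6, 12 h. Extracted into ethyl acetate, dried, then quantified by HPLC. Column: ODS at 40 °C. Mobile phase: acetonitrile/0.1% ammonium acetate (22:78), 0.3 mL/min. UV detection at 254 nm. Mean ± SD of 3 determinations.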

In data set [9] the test system is ES2. As to the kind of experiment: Anti-invasive activity against human ES2 cells at 0.1 to 0.3 ug/ml after 24 hrs by Diff-Quick staining based matrigel chamber assay. The format is functional, cell-based. In short, it runs like this:
(§3)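 ES-2 ovarian clear cell carcinoma cells exposed to compound 24 h; invasion through Matrigel chamber. Mean ± SD of 4 fields.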

Data set [10] can be described thus: Cytotoxicity against human ES2 cells assessed as reduction in cell viability up to 30 ug/ml after 24 hrs by MTT assay. The format is cell-based. Conditions: es2, 24 h. In short, it runs like this: as §2
The target of data set [11] is Transcription factor p65 (Mus musculus) (UniProt Q04207). As to the kind of experiment: Inhibition of LPS-induced NFkappaB p65-mediated TNF-alpha secretion in mouse RAW264.7 cells at 0.1 to 1 ug/ml preincubated for 30 mins followed by LPS addition measured after 24 hrs by ELISA. The format is cell-based. In a few lines:
as §1

In data set [12] the target is Transcription factor p65 (Homo sapiens) (UniProt Q04206). As to the kind of experiment: Inhibition of constitutively activated NFkappaB p65 in human ES2 cells at 3 to 10 ug/ml after 2 hrs by kappaB DNA binding based colorimetric method. The format is cell-based. In short, it runs like this: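 ES-2 cells exposed to compound 2 h. Nuclear extract prepared. p65 binding to κB DNA-coated dish detected with labeled p65 antibody.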

Data set [13] addresses Transcription factor p65 (Mus musculus) (UniProt Q04207). Description: Inhibition of kappaB DNA binding to NFkappaB p65 in LPS-stimulated mouse RAW264.7 nuclear extract at 3 to 10 ug/ml after 15 mins by colorimetric method. In a few lines: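 RAW264.7 cells stimulated with LPS 2 h to accumulate nuclear NF-κB. Nuclear extract prepared; compound added directly to extract. p65-κB DNA binding read with TransAM NF-κB p65 kit. Mean ± SD of 3 independent experiments.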

Data set [14] shares this target. As to the kind of experiment: Inhibition of LPS-induced NFkappaB p65-mediated IL-1beta secretion in mouse RAW264.7 cells at 0.1 to 1 ug/ml preincubated for 30 mins followed by LPS addition measured after 24 hrs by ELISA. In kind it is cell-based. In short, it runs like this: as §1
Data set [15] has the same target. As to the kind of experiment: Inhibition of LPS-induced NFkappaB p65-mediated iNOS induction in mouse RAW264.7 cells assessed as reduction in NO production preincubated for 30 mins followed by LPS addition measured after 24 hrs by Griess assay. The format is cell-based. In a few lines:
(§4)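 RAW264.7 cells given compound 30 min before LPS, then incubated 24 h. Nitrite in medium measured by Griess assay. Mean ± SD of 3 determinations.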

Data set [16] concerns the target Transcription factor p65 (Homo sapiens) (UniProt Q04206). Description: Inhibition of kappaB DNA binding to NFkappaB p65 in human ES2 nuclear extract at 3 to 10 ug/ml after 15 mins by colorimetric method. In short, it runs like this:
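Compound added directly to ES-2 nuclear extract. p65 binding to κB DNA-coated dish detected with labeled p65 antibody. Mean ± SD of 3 independent experiments.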

In data set [17] the target is Transcription factor p65 (Mus musculus) (UniProt Q04207). Description: Inhibition of LPS-induced NFkappaB p65-mediated iNOS induction in mouse RAW264.7 cells assessed as reduction in NO production at 0.3 to 10 ug/ml preincubated for 30 mins followed by LPS addition measured after 24 hrs by Griess assay. The format is cell-based. In a few lines:
as §4

In data set [18] the test system is ES2. Description: Anti-invasive activity against human ES2 cells at 1 to 10 ug/ml after 24 hrs by Diff-Quick staining based matrigel chamber assay. The format is functional, cell-based. In a few lines:
as §3

Chain of Transcription factor p65 (Mus musculus) (Q04207 whole entry): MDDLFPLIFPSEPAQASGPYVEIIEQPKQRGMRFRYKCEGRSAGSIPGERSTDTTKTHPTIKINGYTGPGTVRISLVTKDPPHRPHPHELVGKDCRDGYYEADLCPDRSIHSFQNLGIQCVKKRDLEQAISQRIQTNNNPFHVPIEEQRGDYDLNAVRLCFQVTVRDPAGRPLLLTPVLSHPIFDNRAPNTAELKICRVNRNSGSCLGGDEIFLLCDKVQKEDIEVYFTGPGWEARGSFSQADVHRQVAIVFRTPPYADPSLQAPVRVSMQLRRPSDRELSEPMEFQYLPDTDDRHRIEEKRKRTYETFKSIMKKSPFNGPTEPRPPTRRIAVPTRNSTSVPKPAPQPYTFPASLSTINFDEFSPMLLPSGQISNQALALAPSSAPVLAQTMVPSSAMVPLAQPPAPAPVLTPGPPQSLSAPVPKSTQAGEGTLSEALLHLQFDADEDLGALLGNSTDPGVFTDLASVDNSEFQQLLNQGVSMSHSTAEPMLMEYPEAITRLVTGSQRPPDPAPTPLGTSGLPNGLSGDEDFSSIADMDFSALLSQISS

For `C=C1C(=O)OC[C@H]1NC(=O)c1ccccc1O`, the inhibition entry in data set [1], in [2], in [3], in data set [4], in data set [5] and in data set [6] was “Active” each time. Further, the inhibition entry (in the data set with ES2 [7]; in the data set with ES2 [9]; in data set [11]; in data set [12]; in data set [13]; in data set [14]) was “Active” in each case. In addition, the inhibition entry in data set [16] was “Active”. In addition, the Activity result (with RAW264.7; in data set [10]) was “Non-Toxic” in each case. Besides, the Stability result in data set [8] is “Stable”. In addition, the inhibition entry in data set [15] was “Dose-dependent effect”.
On to `O=C(NC1=CC(=O)[C@H]2O[C@H]2[C@H]1O)c1ccccc1O` [DEHYDROXYMETHYLEPOXYQUINOMICIN], for which the inhibition result (in data set [17]; in [3]; in [12]; in data set [13]; in the data set on ES2 [18]) was “Active” throughout. In addition, the Stability result in data set [8] was “Unstable”.
